Assay results published in ChEMBL document CHEMBL4257448, “Deciphering the origins of molecular toxicity of combretastatin A4 and its glycoconjugates: interactions with major drug transporters and their safety profiles in vitro and in vivo” (Medchemcomm, 2017).
pIC50: −log10 of the molar value. Active and inactive are the calls of the source. The calls are words filed in the database; no cut-off is given here.

Columns and labels:
SK-OV-3 = assay: Cytotoxicity against human SKOV3 cells assessed as reduction in cell viability up to 20 uM after 24 hrs by MTT assay; assay type: functional, cell-based
Method in brief: (§1)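 Cells were grown as adherent monolayers at 37 °C in 5% CO2: SKOV3 in advanced DMEM, DU145 and MB231 in RPMI-1640 with glutamine and 10% FBS. They were seeded at 2000–7500 cells/well, treated on day 1 for 24 h with drug in DMSO (final DMSO <0.1%), then given MTT at 0.83 mg mL−1 final overnight. After SDS/HCl lysis, A570 was read as percent of drug-free control; five replicate wells.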

[1] = Toxicity in ip dosed DBA/2 mouse assessed as reduction in 15% body weight administered as daily dose for 3 days; assay type: organism-based; details: in vivo
Method in brief: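 Adult male DBA/2 mice were dosed i.p. at 10 mL kg−1, with 5 per group. Controls (n = 8) received saline. MTD was the dose allowing 15% median body-weight loss with no toxic deaths or marked change in general signs within 3 days.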

HT-29 = assay: Cytotoxicity against human HT-29 cells assessed as reduction in cell viability after 72 hrs by MTT assay; assay type: functional, cell-based; details: HT-29, 72 h
Method in brief: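 HT29 cells were cultured in RPMI-1640 with glutamine and 10% FBS, seeded at 2000–7500 cells/well, and exposed for 72 h to drug in DMSO (final DMSO <0.1%). MTT was added at 0.83 mg mL−1 final and incubated overnight, then cells were lysed in SDS/HCl and read at 570 nm. Survival was expressed as percent of drug-free control; five replicate wells.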

[2] = target: T1, Solute carrier family 22 member 1 (Homo sapiens, UniProt O15245); assay: Substrate activity at human OCT1 expressed in HEK293 cells assessed as compound uptake by HPLC-UV method; assay type: ADME, cell-based
T1 sequence (O15245 whole entry): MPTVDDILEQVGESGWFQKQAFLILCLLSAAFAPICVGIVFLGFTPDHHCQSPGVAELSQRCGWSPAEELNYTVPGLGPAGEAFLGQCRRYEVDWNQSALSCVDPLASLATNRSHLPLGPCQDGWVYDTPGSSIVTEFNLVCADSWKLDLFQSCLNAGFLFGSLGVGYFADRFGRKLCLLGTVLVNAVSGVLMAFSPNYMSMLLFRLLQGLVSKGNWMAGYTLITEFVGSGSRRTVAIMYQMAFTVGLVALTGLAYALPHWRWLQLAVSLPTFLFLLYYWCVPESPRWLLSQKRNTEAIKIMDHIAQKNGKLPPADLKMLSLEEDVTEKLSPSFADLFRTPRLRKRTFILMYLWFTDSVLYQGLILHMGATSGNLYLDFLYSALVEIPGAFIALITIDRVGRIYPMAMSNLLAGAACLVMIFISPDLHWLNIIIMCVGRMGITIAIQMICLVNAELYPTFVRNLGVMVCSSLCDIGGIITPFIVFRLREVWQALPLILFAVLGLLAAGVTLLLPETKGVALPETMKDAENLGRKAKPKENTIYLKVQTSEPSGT

[3] = target: T2, Solute carrier family 22 member 6 (Homo sapiens, UniProt Q4U2R8); assay: Inhibition of human OAT1 expressed in HEK293 cells assessed as 6-CF uptake after 5 mins by fluorescence assay; assay type: cell-based; details: for inhibition (INH): human, hek293, 5 min
T2 sequence (Q4U2R8 whole entry): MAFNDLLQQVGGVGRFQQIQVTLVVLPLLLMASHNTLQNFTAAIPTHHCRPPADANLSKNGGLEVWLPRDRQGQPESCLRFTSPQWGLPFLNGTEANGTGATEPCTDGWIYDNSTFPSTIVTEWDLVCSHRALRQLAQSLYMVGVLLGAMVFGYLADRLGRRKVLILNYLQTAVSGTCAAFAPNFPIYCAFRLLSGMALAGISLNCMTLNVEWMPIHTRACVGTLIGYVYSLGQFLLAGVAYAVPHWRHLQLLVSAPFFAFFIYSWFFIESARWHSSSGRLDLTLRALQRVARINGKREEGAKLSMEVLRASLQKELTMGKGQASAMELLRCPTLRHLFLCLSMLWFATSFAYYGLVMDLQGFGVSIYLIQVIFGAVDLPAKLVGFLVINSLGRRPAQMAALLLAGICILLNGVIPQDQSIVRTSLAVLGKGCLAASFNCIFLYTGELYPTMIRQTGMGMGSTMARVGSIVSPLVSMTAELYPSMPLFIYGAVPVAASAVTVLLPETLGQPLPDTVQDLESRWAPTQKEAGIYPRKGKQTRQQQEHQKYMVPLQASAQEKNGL
Method in brief: (§2)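 Stably transfected HEK293 cells (human OAT1, OAT3, OCT1, OCT2, OATP1B3, OATP2B1) and mock cells were assayed 16 h after seeding in HEPES uptake buffer, pH 7.2, with fluorescent probe ± compound. Incubation was 5 min for OAT1/3 and OATPs, and 10 min for OCT1/2. Reference inhibitors were probenecid (OATs), quinine (OCTs) and rifampicin (OATPs). Uptake was stopped with ice-cold PBS and cells were lysed in Tris/Triton. Fluorescence was normalised to BCA protein; triplicates, repeated 2–3 times.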

[4] = Cytotoxicity against HEK293FT cells expressing GLUT1 assessed as reduction in cell viability up to 20 uM; assay type: cell-based; details: human
[5] = target: T3, Solute carrier family 22 member 2 (Homo sapiens, UniProt O15244); assay: Inhibition of human OCT2 expressed in HEK293 cells assessed as Asp+ uptake after 10 mins by fluorescence assay; assay type: cell-based; details: for inhibition (INH): human, hek293, 10 min; method in brief: as §2
T3 sequence (O15244 whole entry): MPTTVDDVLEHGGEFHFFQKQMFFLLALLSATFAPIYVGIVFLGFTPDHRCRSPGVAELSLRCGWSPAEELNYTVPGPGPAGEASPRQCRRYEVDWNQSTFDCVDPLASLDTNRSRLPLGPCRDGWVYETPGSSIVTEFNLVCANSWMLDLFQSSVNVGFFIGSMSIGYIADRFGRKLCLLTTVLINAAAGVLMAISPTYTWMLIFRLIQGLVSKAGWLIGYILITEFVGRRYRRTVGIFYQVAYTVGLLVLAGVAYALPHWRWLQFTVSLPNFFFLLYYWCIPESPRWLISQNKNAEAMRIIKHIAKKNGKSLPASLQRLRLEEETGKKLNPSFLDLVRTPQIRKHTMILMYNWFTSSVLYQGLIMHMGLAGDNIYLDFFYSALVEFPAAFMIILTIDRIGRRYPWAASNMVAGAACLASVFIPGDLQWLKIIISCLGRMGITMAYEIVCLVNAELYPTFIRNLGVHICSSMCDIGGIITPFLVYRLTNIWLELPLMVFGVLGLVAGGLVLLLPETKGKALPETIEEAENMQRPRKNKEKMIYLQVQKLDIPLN

MDA-MB-231 = assay: Cytotoxicity against human MDA-MB-231 cells assessed as reduction in cell viability up to 20 uM after 24 hrs by MTT assay; assay type: functional, cell-based; method in brief: as §1

SMILES	Activity (SK-OV-3)	MTD at 72 h [1] [mg/kg]	pIC50 (HT-29)	Drug uptake [2]	pIC50 [3]	inhibition (INH) [3]	Activity [4]	pIC50 [5]	inhibition (INH) [5]	Activity (MDA-MB-231)
COc1ccc(/C=C\c2cc(OC)c(OC)c(OC)c2)cc1O[C@@H]1O[C@H](CO)[C@@H](O)[C@H](O)[C@H]1O	Active	400	5.16	Not Active	< 3.70	Dose-dependent effect	Toxic	< 3.70	Dose-dependent effect	Active
COc1ccc(/C=C\c2cc(OC)c(OC)c(OC)c2)cc1O [COMBRETASTATIN A4]	Active	25	6.14	Active	4.38	Dose-dependent effect	Toxic	4.21	Dose-dependent effect	Active
